{"source": "paper PMC7740640", "about": "(Xenobiotica; the fate of foreign compounds in biological …, 2020)", "type_in_all_cases": "in vitro ADME", "key": {"CYP1A2": {"target": "T1, CYP1A2 (Homo sapiens, UniProt P05177)", "T1 sequence (P05177 2-516 limits assumed)": "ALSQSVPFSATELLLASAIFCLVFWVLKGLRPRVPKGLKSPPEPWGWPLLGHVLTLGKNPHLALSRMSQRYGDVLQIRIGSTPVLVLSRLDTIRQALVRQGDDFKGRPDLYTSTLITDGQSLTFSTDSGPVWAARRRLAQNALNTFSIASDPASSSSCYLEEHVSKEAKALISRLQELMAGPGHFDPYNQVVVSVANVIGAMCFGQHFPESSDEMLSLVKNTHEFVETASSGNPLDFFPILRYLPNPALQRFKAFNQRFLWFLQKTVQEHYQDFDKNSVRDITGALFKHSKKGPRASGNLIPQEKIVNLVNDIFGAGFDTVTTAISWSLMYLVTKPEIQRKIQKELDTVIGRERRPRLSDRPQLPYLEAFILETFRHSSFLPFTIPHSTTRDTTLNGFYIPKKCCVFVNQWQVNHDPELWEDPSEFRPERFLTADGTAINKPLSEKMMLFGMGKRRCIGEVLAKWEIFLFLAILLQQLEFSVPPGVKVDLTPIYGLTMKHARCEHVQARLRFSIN", "assay": "Projected involvement in C152 metabolism in HLM", "in_short": "(§1)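 Calculated values, no new incubations. Each of seven C152-metabolizing P450s has a fractional content in the pooled HLM P450 pool (LC-MS/MS MRM). That fraction is multiplied by its Supersome Vmax (saturation) or by its rate at 30 μM C152 from Hill or Michaelis–Menten parameters. Expected participation (% TNR) is each normalized rate divided by the sum of all seven.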"}, "CYP3A4": {"target": "CYP3A4 (Homo sapiens, UniProt P08684)", "sequence (P08684 2-503 limits assumed)": "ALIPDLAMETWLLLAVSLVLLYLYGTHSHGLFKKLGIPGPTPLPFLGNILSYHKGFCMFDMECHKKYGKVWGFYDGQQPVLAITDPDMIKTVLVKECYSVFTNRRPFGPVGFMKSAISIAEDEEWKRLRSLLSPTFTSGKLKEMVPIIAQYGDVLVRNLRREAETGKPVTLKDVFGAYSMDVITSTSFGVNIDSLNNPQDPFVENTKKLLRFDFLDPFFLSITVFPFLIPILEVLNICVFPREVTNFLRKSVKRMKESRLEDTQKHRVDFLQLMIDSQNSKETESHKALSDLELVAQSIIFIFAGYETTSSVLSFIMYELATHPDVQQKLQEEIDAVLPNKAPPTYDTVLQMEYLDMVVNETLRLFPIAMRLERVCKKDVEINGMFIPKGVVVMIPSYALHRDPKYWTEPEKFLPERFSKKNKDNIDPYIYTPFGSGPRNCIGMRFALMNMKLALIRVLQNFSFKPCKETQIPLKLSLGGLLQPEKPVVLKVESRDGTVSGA", "assay": "Formation of C151 from C152", "conditions": "SS(3A4)", "in_short": "(§2)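 Probes hold 5–20 pmol P450 in 0.1 M Na-HEPES pH 7.4 with 60 mM KCl. C152 added from 0.5 or 4 mM acetone stock; reaction started with 500 μM NADPH (final), run 5 min at 30 °C with shaking. Quenched with isopropanol containing phenacetin internal standard, then centrifuged. C151 quantified by reverse-phase LC with ESI-positive MRM MS/MS (m/z 230.16→157.2). Michaelis–Menten or Hill fit; normalized per P450 (Supersomes) or CPR (HLM).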"}, "CYP2C8": {"target": "T2, CYP2C8 (Homo sapiens, UniProt P10632)", "T2 sequence (P10632 1-490)": "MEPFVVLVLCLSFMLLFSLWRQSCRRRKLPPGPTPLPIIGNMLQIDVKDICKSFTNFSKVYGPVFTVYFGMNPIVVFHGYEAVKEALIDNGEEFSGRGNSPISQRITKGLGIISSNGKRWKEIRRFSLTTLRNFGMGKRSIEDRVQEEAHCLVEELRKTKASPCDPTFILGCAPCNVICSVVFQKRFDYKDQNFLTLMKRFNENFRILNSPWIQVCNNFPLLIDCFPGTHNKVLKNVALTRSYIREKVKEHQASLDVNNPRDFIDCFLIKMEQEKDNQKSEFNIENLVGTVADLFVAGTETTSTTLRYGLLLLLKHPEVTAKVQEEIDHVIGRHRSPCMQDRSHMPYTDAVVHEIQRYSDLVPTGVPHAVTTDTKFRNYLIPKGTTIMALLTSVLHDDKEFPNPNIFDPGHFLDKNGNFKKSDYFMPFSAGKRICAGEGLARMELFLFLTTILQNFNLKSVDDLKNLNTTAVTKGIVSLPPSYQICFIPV", "assay": "C152 metabolism"}, "CYP2B6 [1]": {"target": "T3, CYP2B6 (Homo sapiens, UniProt P20813)", "T3 sequence (P20813 1-491)": "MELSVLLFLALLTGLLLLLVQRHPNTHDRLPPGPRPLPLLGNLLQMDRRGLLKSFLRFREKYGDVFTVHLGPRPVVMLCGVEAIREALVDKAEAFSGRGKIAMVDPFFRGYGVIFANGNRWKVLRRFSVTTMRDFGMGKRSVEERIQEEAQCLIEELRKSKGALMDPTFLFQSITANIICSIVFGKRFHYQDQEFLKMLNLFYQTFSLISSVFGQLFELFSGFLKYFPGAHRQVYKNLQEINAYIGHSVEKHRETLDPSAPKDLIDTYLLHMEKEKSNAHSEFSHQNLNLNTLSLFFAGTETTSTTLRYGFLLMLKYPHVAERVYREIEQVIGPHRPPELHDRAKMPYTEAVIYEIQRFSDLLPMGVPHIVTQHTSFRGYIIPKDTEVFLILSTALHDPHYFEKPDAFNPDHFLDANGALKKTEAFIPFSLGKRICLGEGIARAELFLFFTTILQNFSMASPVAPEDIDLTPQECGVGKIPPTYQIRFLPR", "assay": "Projected involvement in C152 metabolism in HLM", "in_short": "as §1"}, "CYP2A6": {"target": "CYP2A6 (Homo sapiens, UniProt P11509)", "sequence (P11509 whole entry)": "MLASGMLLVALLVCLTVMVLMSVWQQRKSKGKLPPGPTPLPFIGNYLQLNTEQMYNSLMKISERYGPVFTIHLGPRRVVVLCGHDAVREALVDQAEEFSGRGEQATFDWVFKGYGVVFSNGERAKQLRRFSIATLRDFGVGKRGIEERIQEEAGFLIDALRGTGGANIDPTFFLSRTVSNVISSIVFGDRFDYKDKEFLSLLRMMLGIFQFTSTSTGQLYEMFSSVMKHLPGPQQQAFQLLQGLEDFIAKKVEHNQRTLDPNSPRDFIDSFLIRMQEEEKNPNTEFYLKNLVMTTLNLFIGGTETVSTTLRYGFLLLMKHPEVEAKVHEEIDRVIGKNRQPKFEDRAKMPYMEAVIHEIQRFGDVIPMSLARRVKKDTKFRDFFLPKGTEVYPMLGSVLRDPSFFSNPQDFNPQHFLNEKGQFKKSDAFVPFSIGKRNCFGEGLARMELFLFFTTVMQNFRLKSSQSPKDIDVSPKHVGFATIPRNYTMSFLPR", "assay": "C152 metabolism by Supersomes containing CYP2A6", "conditions": "recombinant CYP2A6 Supersomes"}, "CYP2C9": {"target": "CYP2C9 (Homo sapiens, UniProt P11712)", "sequence (P11712 whole entry)": "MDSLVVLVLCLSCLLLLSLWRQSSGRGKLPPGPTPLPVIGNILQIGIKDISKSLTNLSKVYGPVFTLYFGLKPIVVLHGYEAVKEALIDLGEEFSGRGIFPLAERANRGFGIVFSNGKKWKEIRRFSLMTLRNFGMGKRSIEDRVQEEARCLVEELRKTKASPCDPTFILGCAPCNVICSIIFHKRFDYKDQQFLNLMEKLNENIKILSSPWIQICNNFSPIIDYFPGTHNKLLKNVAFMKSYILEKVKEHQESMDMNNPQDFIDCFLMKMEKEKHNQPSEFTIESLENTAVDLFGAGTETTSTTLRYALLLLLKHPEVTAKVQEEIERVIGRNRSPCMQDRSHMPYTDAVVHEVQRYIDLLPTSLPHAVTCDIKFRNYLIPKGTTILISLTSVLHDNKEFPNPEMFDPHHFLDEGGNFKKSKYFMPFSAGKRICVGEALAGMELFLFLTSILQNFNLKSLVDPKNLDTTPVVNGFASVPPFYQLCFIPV", "assay": "Projected involvement in C152 metabolism in HLM", "in_short": "as §1"}, "CYP2E1": {"target": "CYP2E1 (Homo sapiens, UniProt P05181)", "sequence (P05181 whole entry)": "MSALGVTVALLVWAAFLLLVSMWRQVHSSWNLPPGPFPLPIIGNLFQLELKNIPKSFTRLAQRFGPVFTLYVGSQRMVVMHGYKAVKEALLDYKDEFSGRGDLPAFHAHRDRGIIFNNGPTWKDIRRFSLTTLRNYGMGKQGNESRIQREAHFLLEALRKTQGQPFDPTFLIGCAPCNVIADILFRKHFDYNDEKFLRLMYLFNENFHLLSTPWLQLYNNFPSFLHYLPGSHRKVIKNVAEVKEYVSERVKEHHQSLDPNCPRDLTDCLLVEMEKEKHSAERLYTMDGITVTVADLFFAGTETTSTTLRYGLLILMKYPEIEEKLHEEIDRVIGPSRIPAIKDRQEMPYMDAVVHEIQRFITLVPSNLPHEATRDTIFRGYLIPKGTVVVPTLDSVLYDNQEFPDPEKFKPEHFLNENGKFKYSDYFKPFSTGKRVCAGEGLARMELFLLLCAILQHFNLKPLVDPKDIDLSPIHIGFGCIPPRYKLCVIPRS", "assay": "C152 metabolism by Supersomes containing CYP2E1", "conditions": "recombinant CYP2E1 Supersomes"}, "CYP2B6 [2]": {"target": "T3, CYP2B6", "assay": "C152 metabolism", "conditions": "for Specific rate: CYP2B6", "in_short": "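Human P450s in Supersomes that co-express human CPR and cytochrome b5. Reaction in 0.1 M Na-HEPES pH 7.4 with 60 mM KCl, stirred at 30 °C. C152 0.1–30 μM added from acetone stock; 200 μM NADPH starts it. Fluorescence rise read at 500 nm (isosbestic, mono-demethylation step). Rate is the linear slope over 3–5 min, scaled by the C151–C152 fluorescence difference. Michaelis–Menten or Hill fit, Vmax per P450, 2–6 runs; rate at 30 μM computed from fit.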"}, "CYP2B6 [3]": {"target": "T3, CYP2B6", "assay": "Formation of C151 from C152", "conditions": "SS(2B6)", "in_short": "as §2"}, "[4]": {"conditions": "at saturation of all P450 species"}, "[5]": {"conditions": "C151 formed over total C152 metabolized"}, "[6]": {"conditions": "mol C151 formed per mol P450 per min"}}, "note": "Where “and” joins values, the source holds several entries; their conditions need not be identical. Equal values may be shown once.", "data": [{"compound": "CN(C)c1ccc2c(C(F)(F)F)cc(=O)oc2c1", "note": "[C152, 7-Dimethylamino-4-trifluromethylcoumarin]", "values": [{"measurement": "Normalized rate", "setting": "CYP1A2; at 30 μM C152", "value": 0.375, "unit": "min⁻¹"}, {"measurement": "Expected participation", "setting": "CYP1A2; at 30 μM C152, % TNR", "value": 3.08, "unit": "%"}, {"measurement": "Normalized rate", "setting": "CYP1A2; [4]", "value": 0.412, "unit": "min⁻¹"}, {"measurement": "Expected participation", "setting": "CYP1A2; at saturation of all P450 species, % TNR", "value": 3.10, "unit": "%"}, {"measurement": "N, Hill coefficient (Formation of C151, LC-MS)", "setting": "CYP3A4", "value": "1.4±0.4"}, {"measurement": "Fraction of C151 formed, LC-MS", "setting": "CYP3A4; [5]", "value": "5.4±2.4", "unit": "%"}, {"measurement": "Vmax (Formation of C151, LC-MS)", "setting": "CYP3A4; [6]", "value": "0.94 ± 0.41", "unit": "min⁻¹"}, {"measurement": "Km", "setting": "CYP3A4; read-out: KM or S50 (Formation of C151, LC-MS), Hill fit (S50)", "value": "6.4 ± 1.1", "unit": "µM"}, {"measurement": "Specific rate", "setting": "CYP2C8; CYP2C8, at 30 μM C152, calculated from fit parameters", "value": 1.9, "unit": "min⁻¹"}, {"measurement": "N, Hill coefficient (C152 metabolism, fluorimetric assay)", "setting": "CYP2C8; SS(2C8)", "value": "2.6±0.3"}, {"measurement": "Vmax (C152 metabolism, fluorimetric assay)", "setting": "CYP2C8; SS(2C8), mol C152 per mol P450 per min", "value": "2.6 ± 0.8", "unit": "min⁻¹"}, {"measurement": "Km", "setting": "CYP2C8; read-out: KM or S50 (C152 metabolism, fluorimetric assay), SS(2C8), Hill fit (S50), 30 °C, pH 7.4", "value": "12 ± 6", "unit": "µM"}, {"measurement": "Normalized rate", "setting": "CYP2B6 [1]; at 30 μM C152", "value": 0.863, "unit": "min⁻¹"}, {"measurement": "Expected participation", "setting": "CYP2B6 [1]; at 30 μM C152, % TNR", "value": 7.10, "unit": "%"}, {"measurement": "Normalized rate", "setting": "CYP2B6 [1]; [4]", "value": 0.914, "unit": "min⁻¹"}, {"measurement": "activity with C152", "setting": "CYP2A6", "value": "no detectable activity"}, {"measurement": "Normalized rate", "setting": "CYP2C9; at 30 μM C152", "value": 0.496, "unit": "min⁻¹"}, {"measurement": "Expected participation", "setting": "CYP2C9; at 30 μM C152, % TNR", "value": "4% and 4.08%"}, {"measurement": "Normalized rate", "setting": "CYP2C9; [4]", "value": 0.981, "unit": "min⁻¹"}, {"measurement": "activity with C152", "setting": "CYP2E1", "value": "no detectable activity"}, {"measurement": "Specific rate", "setting": "CYP2B6 [2]; at 30 μM C152, calculated from fit parameters", "value": 46.6, "unit": "min⁻¹"}, {"measurement": "Specific rate", "setting": "CYP2B6 [2]; at saturation (Vmax in Supersomes)", "value": 49.3, "unit": "min⁻¹"}, {"measurement": "Vmax (C152 metabolism, fluorimetric assay)", "setting": "CYP2B6 [2]; SS(2B6), mol C152 per mol P450 per min", "value": "49 ± 11", "unit": "min⁻¹"}, {"measurement": "Fraction of C151 formed, Fluorimetry", "setting": "CYP2B6 [2]; SS(2B6), scanning fluorimetry with PCA", "value": "7.3±3.4", "unit": "%"}, {"measurement": "Km", "setting": "CYP2B6 [2]; read-out: KM or S50 (C152 metabolism, fluorimetric assay), SS(2B6), Michaelis-Menten fit, 30 °C, pH 7.4", "value": "1.8 ± 0.2", "unit": "µM"}, {"measurement": "Fraction of C151 formed, LC-MS", "setting": "CYP2B6 [3]; [5]", "value": "4% and 4.0±0.8%"}, {"measurement": "Vmax (Formation of C151, LC-MS)", "setting": "CYP2B6 [3]; [6]", "value": "1.8 ± 0.4", "unit": "min⁻¹"}, {"measurement": "Km", "setting": "CYP2B6 [3]; read-out: KM or S50 (Formation of C151, LC-MS), Michaelis-Menten fit", "value": "1 ± 0.4", "unit": "µM"}]}]}
